High-throughput results deposited in PubChem BioAssay by Broad Institute.
CAL PDZ FP-1 – CAL PDZ peptide-binding inhibitors, primary screen, biochemical, fluorescence polarization, Cer-tagged CAL PDZ, HTS. Golgi-associated PDZ and coiled-coil motif-containing protein (Homo sapiens), Q9HD26. purified CAL PDZ, TMR-peptide fluorescence polarization, 1 h. inhibition, % at 20 µM. actives 0.02% (n = 330,000). AID 504414, 2011;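 active = highest replicate inhibition of at least 40%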;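 also: plate controls were DMSO neutral control wells for no effect and unlabeled competitor peptide control wells for full effect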
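Test system: tagged CAL PDZ domain / Buffer or medium: sodium phosphate/NaCl buffer pH 7.4 with TCEP, IgG, Thesit / Reagent: TMR-labelled reporter peptide T*-PRC34 bound in PDZ groove / Compound dosing: single point, 20 µM / Schedule: 1 h incubation at room temperature before polarization reading / Technique: fluorescence polarization (mP) / Benchmarks: unlabelled peptide, DMSO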
SR-BI DiI-HDL act – activators of SR-BI mediated DiI-HDL uptake, primary screen, ldlA[mSR-BI] CHO cells, DiI fluorescence | 3 h; 100 = double the neutral-control signal | activation, % at 12.5 µM | actives 0.096% (n = 320,000) | AID 504775, 2011;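 active = mean replicate activation of at least 60% and every replicate at or above 60%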;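 also: 0% = median plate neutral-control signal and 100% = twice that signal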
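Test system: SR-BI-overexpressing, LDLR-lacking CHO cells; Medium: Ham's F12 with 0.5% BSA, HEPES 25 mM, pH 7.4; Schedule: 3 h, 37 °C; Technique: bottom-read fluorescence, 550/595 nm.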
dFosB act-1 – activators of delta FosB homodimer, primary screen, biochemical, fluorescence polarization, TAMRA-CDK5 oligo, single point; Protein FosB (Mus musculus), P13346; actives 0.99% (n = 340,000); activation, % at 25 µM; purified delta FosB; percent of positive-control signal above neutral wells;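 active = mean activation above about 17%, with every replicate also reaching it, limit read from the data, passing the limit was not always enough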
SR-BI HDL uptake – inhibitors of SR-BI mediated HDL lipid uptake, primary screen, ldlA[mSR-BI] cells, fluorescence, single point; inhibition, % at 12.5 µM; actives 0.96% (n = 320,000); ldlA[mSR-BI] CHO cells, DiI-HDL uptake fluorescence, 3 h; Scavenger receptor class B member 1 (Mus musculus), Q61009;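 active = mean replicate inhibition of at least 70% and a set share of replicates each scoring 70 or more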;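 also: 0% = median of neutral control wells and 100% = median of positive control wells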
Target sequence (Q61009 whole entry, looked up): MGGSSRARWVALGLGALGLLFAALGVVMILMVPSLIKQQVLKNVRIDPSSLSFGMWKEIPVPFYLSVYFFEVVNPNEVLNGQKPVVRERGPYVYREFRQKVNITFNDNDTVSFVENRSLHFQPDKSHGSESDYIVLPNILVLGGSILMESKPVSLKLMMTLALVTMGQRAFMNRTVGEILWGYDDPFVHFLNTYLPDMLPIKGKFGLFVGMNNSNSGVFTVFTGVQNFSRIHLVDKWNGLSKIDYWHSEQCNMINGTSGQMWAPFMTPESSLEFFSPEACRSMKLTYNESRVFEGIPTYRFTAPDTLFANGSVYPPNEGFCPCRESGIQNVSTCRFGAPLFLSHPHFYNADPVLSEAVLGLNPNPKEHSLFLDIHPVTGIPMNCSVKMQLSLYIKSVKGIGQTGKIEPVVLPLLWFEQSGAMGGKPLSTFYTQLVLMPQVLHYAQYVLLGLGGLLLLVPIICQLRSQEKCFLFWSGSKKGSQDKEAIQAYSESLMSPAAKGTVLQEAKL
CAL PDZ FP-2 – untagged CAL PDZ binding inhibitors, primary screen, biochemical, fluorescence polarization, HTS; purified CAL PDZ, TMR-peptide fluorescence polarization, 1 h; AID 602252, 2012; actives 0.92% (n = 300,000); Golgi-associated PDZ and coiled-coil motif-containing protein (Homo sapiens), Q9HD26; inhibition, % at 24.9 µM;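 active = mean inhibition of at least 30% with at least half of replicates also reaching 30%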;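 also: 0% = DMSO neutral control and 100% = excess unlabeled competitor peptide PRC23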
dFosB act-2 – activators of mouse delta FosB DNA binding, confirmation, biochemical, fluorescence polarization, TAMRA-CDK5 oligo, cherry-picked samples; shares compounds with dFosB act-1; purified delta FosB; normalised: neutral wells 0, positive control 100; activation, % at 24.9 µM; 2,400 tested, under 10 active;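 active = highest replicate activation at or above 34% and every replicate reaching that threshold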;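 also: higher polarization means more probe DNA bound by delta FosB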
* marks the source's active call; other numbers are inactive results. Only some compounds are listed: those with a hit (about 2.8% of all), similar ones and a draw of the others.

Results for O=C1CN=C(c2ccc(Br)cc2)c2oc3ccccc3c2N1 ?
CAL PDZ FP-1: 0.1; SR-BI DiI-HDL act: -2.9; dFosB act-1: 3.6; SR-BI HDL uptake: 2.9; CAL PDZ FP-2: -3.0

How did CC1(C)C(=O)CC[C@@]2(C)C1=CCC1C2CC[C@]2(C)C(=O)CCC12 (some centres undefined) do in these assays?
CAL PDZ FP-1: -1.2; SR-BI DiI-HDL act: 0.4; dFosB act-1: -4.9; SR-BI HDL uptake: -0.4; CAL PDZ FP-2: -2.0

What do the screens show for `O=C1CN=C(c2ccccc2)c2oc3ccc(Br)cc3c2N1`?
CAL PDZ FP-1: 21.0; SR-BI DiI-HDL act: -23.1; dFosB act-1: 30.1*; SR-BI HDL uptake: 23.1; CAL PDZ FP-2: 0.3; dFosB act-2: -5.7

Results for CC(=O)C1C(N2CC2)CC2C3CC=C4CC(O)CCC4(C)C3CCC21C (centres undefined) ?
CAL PDZ FP-1: -3.1; SR-BI DiI-HDL act: 6.9; dFosB act-1: 36.4*; SR-BI HDL uptake: -6.9; dFosB act-2: 2.4

Results for COc1ccc(OCC(=O)N2CCN(Cc3ccc4c(c3)OCO4)CC2)cc1 ?
CAL PDZ FP-1: -0.1; SR-BI DiI-HDL act: 8.4; dFosB act-1: -4.3; SR-BI HDL uptake: -8.4; CAL PDZ FP-2: -0.7

What do the screens show for `CN(C)CCN(C(=O)COc1ccc(Cl)cc1)c1nc2cc3c(cc2s1)OCO3`?
CAL PDZ FP-1: -0.4; SR-BI DiI-HDL act: 6.3; dFosB act-1: 24.3*; SR-BI HDL uptake: -6.3; CAL PDZ FP-2: 2.9; dFosB act-2: -0.6

Results for Cc1cc(-c2cc(C)c(N)c(C)c2)cc(C)c1N ?
CAL PDZ FP-1: 0.9; SR-BI DiI-HDL act: -10.9; dFosB act-1: 1.9; SR-BI HDL uptake: 10.9; CAL PDZ FP-2: 6.7

Results for CC(OC(=O)c1cn(C)c2ccccc12)C(=O)N1CCCC1 (centres undefined) ?
CAL PDZ FP-1: -0.8; SR-BI DiI-HDL act: 1.0; dFosB act-1: 1.0; SR-BI HDL uptake: -1.0; CAL PDZ FP-2: 1.6

Results for CCOc1ccc(C2C(C#N)=C(N)Oc3c2c(=O)oc2ccccc32)cc1 (centres undefined) ?
CAL PDZ FP-1: -2.4; SR-BI DiI-HDL act: 8.7; dFosB act-1: 20.9*; SR-BI HDL uptake: 5.5; dFosB act-2: -3.0

What do the screens show for `O=c1[nH]c(=S)[nH]c(O)c1N=Nc1ccc(SC(F)F)cc1`?
CAL PDZ FP-1: -0.6; SR-BI DiI-HDL act: 10.0; dFosB act-1: 0.2; SR-BI HDL uptake: -10.0; CAL PDZ FP-2: 0.4

How did Cc1sc2ncnc(N3CCC(C(=O)Nc4ccc(C#N)c(Cl)c4)CC3)c2c1C do in these assays?
CAL PDZ FP-1: -1.2; SR-BI DiI-HDL act: -12.5; dFosB act-1: 31.6*; SR-BI HDL uptake: 12.6; dFosB act-2: -3.3

What do the screens show for `O=c1[nH]c(=S)[nH]c(O)c1N=Nc1ccc(S(=O)(=O)N2CCc3ccccc32)cc1`?
CAL PDZ FP-1: -0.1; SR-BI DiI-HDL act: 23.4; dFosB act-1: 28.8*; SR-BI HDL uptake: -23.4; CAL PDZ FP-2: 1.2; dFosB act-2: 7.6
